Laboratory results taken from ChEMBL document CHEMBL1127475, “Novel amidine-containing peptidyl phosphonates as irreversible inhibitors for blood coagulation and related serine proteases” (J Med Chem, 1994).
The source made the active and inactive calls. The calls are words filed in the database; no cut-off is given here.

How the values were obtained:
[1] = biological target: Prothrombin (Homo sapiens) (UniProt P00734); assay: The compound was measured for inhibitory activity against human thrombin
How it was run: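 Human thrombin (0.03–2.3 μM) was incubated at 25 °C with inhibitor (1.7–420 μM) in 0.1 M Hepes, 0.5 M NaCl, pH 7.5, 8–12% Me2SO. Residual activity in withdrawn aliquots was measured with Z-Arg-SBzl (80–90 μM) and 4,4'-dithiodipyridine at 394 nm. kobs from ln v0/vt vs time; kobs/[I] typically averaged from duplicate or triplicate experiments.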

[2] = biological target: T1, Serine protease 1 (Bos taurus) (UniProt P00760); assay: The compound was measured for inhibitory activity against bovine trypsin
T1 sequence (whole entry): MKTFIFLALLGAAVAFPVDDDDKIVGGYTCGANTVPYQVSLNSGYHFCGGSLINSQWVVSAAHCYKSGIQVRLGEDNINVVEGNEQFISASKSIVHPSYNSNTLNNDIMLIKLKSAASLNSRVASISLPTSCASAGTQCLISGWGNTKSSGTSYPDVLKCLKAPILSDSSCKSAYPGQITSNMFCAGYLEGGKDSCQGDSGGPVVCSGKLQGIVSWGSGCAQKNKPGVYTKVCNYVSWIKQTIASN
How it was run: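 Inactivation by incubation: enzyme (0.03–2.3 μM) with inhibitor (1.7–420 μM) added from Me2SO (8–12% final) in 0.1 M Hepes, 0.01 M CaCl2, pH 7.5, 25 °C. Aliquots withdrawn over time; residual activity read with Z-Phe-Gly-Arg-NA (100–120 μM) at 410 nm. kobs from ln v0/vt vs time; kobs/[I] typically averaged from duplicate or triplicate runs.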

Prothrombin (Bos taurus) = Prothrombin (Bos taurus) (UniProt P00735); assay: (§1) The compound was measured for inhibitory activity against bovine thrombin
[3] = biological target: Plasma kallikrein (Homo sapiens) (UniProt P03952); assay: The compound was measured for inhibitory activity against human plasma kallikrein; type: cell-free
Chain of Plasma kallikrein (Homo sapiens) (P03952 20-390 limits assumed): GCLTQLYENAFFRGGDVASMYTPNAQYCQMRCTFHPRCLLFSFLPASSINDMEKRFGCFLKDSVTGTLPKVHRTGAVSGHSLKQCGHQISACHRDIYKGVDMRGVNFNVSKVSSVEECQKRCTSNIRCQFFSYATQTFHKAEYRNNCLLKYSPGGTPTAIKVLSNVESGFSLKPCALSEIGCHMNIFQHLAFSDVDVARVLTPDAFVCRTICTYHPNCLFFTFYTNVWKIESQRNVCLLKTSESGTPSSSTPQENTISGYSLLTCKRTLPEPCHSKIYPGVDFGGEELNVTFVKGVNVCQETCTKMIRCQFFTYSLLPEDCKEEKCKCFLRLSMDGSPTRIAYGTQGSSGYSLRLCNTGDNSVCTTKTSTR
Chain of Plasma kallikrein (Homo sapiens) (P03952 391-638 limits assumed): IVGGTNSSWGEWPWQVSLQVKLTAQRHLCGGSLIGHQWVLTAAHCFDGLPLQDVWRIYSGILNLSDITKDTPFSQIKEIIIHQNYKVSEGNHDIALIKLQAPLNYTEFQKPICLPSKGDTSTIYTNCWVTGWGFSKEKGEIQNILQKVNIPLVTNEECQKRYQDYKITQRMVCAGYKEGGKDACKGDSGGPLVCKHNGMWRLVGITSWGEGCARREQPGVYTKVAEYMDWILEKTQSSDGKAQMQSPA
How it was run: (§2)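 Enzymes (plasma kallikrein and factor XIIa of human origin) at 0.03–2.3 μM were incubated at 25 °C with inhibitor (1.7–420 μM) in 0.1 M Hepes, 0.01 M CaCl2, pH 7.5, 8–12% Me2SO. Timed aliquots were assayed for residual activity with Z-Arg-SBzl (80–90 μM) plus 4,4'-dithiodipyridine, read at 394 nm. Pseudo-first-order kobs came from ln v0/vt vs time; kobs/[I] typically averaged from duplicate or triplicate runs.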

[4] = biological target: T2, Coagulation factor XII (Homo sapiens) (UniProt P00748); assay: (§3) The compound was measured for inhibitory activity against human coagulation factor XII; how it was run: as §2
T2 sequence (whole entry): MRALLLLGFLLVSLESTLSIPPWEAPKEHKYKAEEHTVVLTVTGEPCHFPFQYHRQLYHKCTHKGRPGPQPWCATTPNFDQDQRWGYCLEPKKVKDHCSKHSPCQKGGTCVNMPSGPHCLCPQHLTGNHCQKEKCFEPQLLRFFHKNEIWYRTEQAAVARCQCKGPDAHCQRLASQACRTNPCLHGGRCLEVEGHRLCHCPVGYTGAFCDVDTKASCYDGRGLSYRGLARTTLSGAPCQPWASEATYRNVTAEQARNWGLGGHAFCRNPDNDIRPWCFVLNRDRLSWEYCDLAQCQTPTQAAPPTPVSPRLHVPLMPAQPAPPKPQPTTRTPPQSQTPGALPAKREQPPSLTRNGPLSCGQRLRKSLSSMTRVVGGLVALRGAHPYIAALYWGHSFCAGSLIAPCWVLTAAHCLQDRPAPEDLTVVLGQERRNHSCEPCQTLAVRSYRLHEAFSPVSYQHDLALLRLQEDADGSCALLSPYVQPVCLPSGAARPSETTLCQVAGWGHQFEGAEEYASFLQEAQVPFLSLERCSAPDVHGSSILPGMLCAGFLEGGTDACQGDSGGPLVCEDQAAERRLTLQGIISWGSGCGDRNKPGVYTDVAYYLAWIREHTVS

[5] = biological target: Prothrombin (Homo sapiens) (UniProt P00734); assay: The compound was measured for inhibitory activity against human thrombin; NI=No inhibition
How it was run: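 Human thrombin (0.03–2.3 µM) was incubated with inhibitor (1.7–420 µM, added in Me2SO, 8–12% final) in 0.1 M Hepes, 0.5 M NaCl, pH 7.5, at 25 °C. Timed aliquots were assayed for residual activity with Z-Arg-SBzl (80–90 µM) plus 4,4'-dithiodipyridine at 394 nm. Pseudo-first-order kobs came from ln v0/vt vs time, and kobs/[I] was typically averaged over duplicate or triplicate experiments.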

[6] = biological target: T1, Serine protease 1 (Bos taurus); assay: The compound was measured for inhibitory activity against bovine trypsin; NI=No inhibition
How it was run: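 Irreversible inactivation by incubation: enzyme (0.03–2.3 µM) mixed with inhibitor (1.7–420 µM, added in Me2SO, 8–12% final) in 0.1 M Hepes, 0.01 M CaCl2, pH 7.5, at 25 °C. Aliquots were taken over time and residual activity read with Z-Phe-Gly-Arg-NA (100–120 µM) at 410 nm. kobs came from ln v0/vt vs time, and kobs/[I] from the average of duplicate or triplicate runs.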

[7] = biological target: Prothrombin (Homo sapiens) (UniProt P00734); assay: as §1
[8] = biological target: T3, Coagulation factor XII (Bos taurus) (UniProt P98140); assay: as §3; how it was run: as §2
T3 sequence (whole entry): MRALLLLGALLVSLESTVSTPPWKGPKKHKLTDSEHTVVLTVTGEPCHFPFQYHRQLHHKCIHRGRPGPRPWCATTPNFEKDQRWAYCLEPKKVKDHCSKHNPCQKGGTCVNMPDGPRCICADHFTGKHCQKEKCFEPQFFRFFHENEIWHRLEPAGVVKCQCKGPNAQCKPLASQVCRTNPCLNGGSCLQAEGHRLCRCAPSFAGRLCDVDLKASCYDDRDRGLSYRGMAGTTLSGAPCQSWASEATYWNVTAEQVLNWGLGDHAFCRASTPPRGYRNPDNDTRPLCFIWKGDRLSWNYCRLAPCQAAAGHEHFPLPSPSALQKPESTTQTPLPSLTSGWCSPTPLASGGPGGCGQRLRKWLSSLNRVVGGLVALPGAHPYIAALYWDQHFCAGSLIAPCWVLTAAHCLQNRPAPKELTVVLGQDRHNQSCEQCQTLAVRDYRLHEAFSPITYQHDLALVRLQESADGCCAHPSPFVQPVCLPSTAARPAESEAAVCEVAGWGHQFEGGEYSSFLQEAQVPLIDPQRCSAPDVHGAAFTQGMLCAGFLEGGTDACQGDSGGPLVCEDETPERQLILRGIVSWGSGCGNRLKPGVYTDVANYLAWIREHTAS

N=C(N)c1ccc(C[C@H](N)P(=O)(Oc2ccccc2)Oc2ccccc2)cc1
K obs / 1 [1]: 2.2 M⁻¹ s⁻¹
K obs / 1 [2]: 32 M⁻¹ s⁻¹

N=C(N)c1ccc(C(NC(=O)[C@@H]2CCCN2C(=O)OCc2ccccc2)P(=O)(Oc2ccccc2)Oc2ccccc2)cc1 (some centres undefined)
K obs / 1 (Prothrombin (Bos taurus)): 70 M⁻¹ s⁻¹
K obs / 1 [3]: 60 M⁻¹ s⁻¹
K obs / 1 [1]: 20 M⁻¹ s⁻¹
K obs / 1 [4]: 2.6 M⁻¹ s⁻¹
K obs / 1 [2]: 100 M⁻¹ s⁻¹

N=C(N)c1ccc(C[C@H](NC(=O)[C@@H]2CCCN2C(=O)[C@@H](N)Cc2ccccc2)P(=O)(Oc2ccccc2)Oc2ccccc2)cc1
K obs / 1 [1]: 54 M⁻¹ s⁻¹
K obs / 1 [2]: 50 M⁻¹ s⁻¹

N=C(N)c1ccc(C(NC(=O)[C@@H]2CCCN2C(=O)[C@@H](N)Cc2ccccc2)P(=O)(Oc2ccccc2)Oc2ccccc2)cc1 (some centres undefined)
K obs / 1 (Prothrombin (Bos taurus)): 730 M⁻¹ s⁻¹
K obs / 1 [3]: 250 M⁻¹ s⁻¹
K obs / 1 [1]: 700 M⁻¹ s⁻¹
K obs / 1 [4]: 2.8 M⁻¹ s⁻¹
K obs / 1 [2]: 110 M⁻¹ s⁻¹

CC(C)(C)OC(=O)N[C@@H](Cc1ccccc1)C(=O)N1CCC[C@H]1C(=O)N[C@@H](Cc1ccc(C(=N)N)cc1)P(=O)(Oc1ccccc1)Oc1ccccc1
K obs / 1 [1]: 0.7 M⁻¹ s⁻¹
K obs / 1 [2]: 130 M⁻¹ s⁻¹

CCOP(=O)(OCC)[C@H](Cc1ccc(C(=N)N)cc1)NC(=O)[C@@H]1CCCN1C(=O)OCc1ccccc1
K obs / 1 [5]: inactive
K obs / 1 [6]: inactive

CC(C)(C)OC(=O)N[C@@H](Cc1ccccc1)C(=O)N1CCC[C@H]1C(=O)NC(c1ccc(C(=N)N)cc1)P(=O)(Oc1ccccc1)Oc1ccccc1 (some centres undefined)
K obs / 1 (Prothrombin (Bos taurus)): 12000 M⁻¹ s⁻¹
K obs / 1 [3]: 160 M⁻¹ s⁻¹
K obs / 1 [1]: 11000 M⁻¹ s⁻¹
K obs / 1 [4]: 52 M⁻¹ s⁻¹
K obs / 1 [2]: 2200 M⁻¹ s⁻¹

N=C(N)c1ccc(C[C@H](NC(=O)OCc2ccccc2)P(=O)(Oc2ccccc2)Oc2ccccc2)cc1
K obs / 1 [1]: 0.2 M⁻¹ s⁻¹
K obs / 1 [2]: 24 M⁻¹ s⁻¹

N=C(N)c1ccc(C(NC(=O)OCc2ccccc2)P(=O)(Oc2ccccc2)Oc2ccccc2)cc1 (centres undefined)
K obs / 1 (Prothrombin (Bos taurus)): 170 M⁻¹ s⁻¹
K obs / 1 [3]: 18000 M⁻¹ s⁻¹
K obs / 1 [1]: 80 M⁻¹ s⁻¹
K obs / 1 [4]: 20 M⁻¹ s⁻¹

CC(=O)N[C@H](Cc1ccccc1)C(=O)N1CCC[C@H]1C(=O)N[C@@H](CCCN=C(N)N)P(=O)(Oc1ccccc1)Oc1ccccc1
K obs / 1 [1]: 1200 M⁻¹ s⁻¹

N=C(N)c1ccc(C(NC(=O)CNS(=O)(=O)c2ccc3ccccc3c2)P(=O)(Oc2ccccc2)Oc2ccccc2)cc1 (centres undefined)
K obs / 1 [7]: 170 M⁻¹ s⁻¹
K obs / 1 [3]: 960 M⁻¹ s⁻¹
K obs / 1 [8]: 25 M⁻¹ s⁻¹
K obs / 1 [2]: 470 M⁻¹ s⁻¹
